ChEMBL document CHEMBL1132111, “Design and synthesis of novel alpha(1)(a) adrenoceptor-selective antagonists. 4. Structure-activity relationship in the dihydropyrimidine series” (J Med Chem, 1999)
“And” between values parts separate entries of the source, which are not always exact repeats. Equal values may be shown once.

Legend:
Canis familiaris [1] = experiment: Area under curve at a peroral dose of 3 mg/kg in dog; format: ADME, organism-based, Canis lupus familiaris; parameters: dose 3 mg/kg, route oral; conditions: in vivo, po
Method in brief: (§1)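 Each compound dosed once intravenously at 1 mg/kg and orally at 3 mg/kg. Exposure read as plasma area under the concentration-time curve, reported in µmol min/L.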

Rattus norvegicus [2] = experiment: Area under curve at a peroral dose of 3 mg/kg in rat; format: ADME, organism-based; parameters: dose 3 mg/kg, route oral; conditions: in vivo, po; method in brief: as §1
Canis familiaris [3] = experiment: Area under curve at an iv dose of 1 mg/kg in dog; format: ADME, organism-based, Canis lupus familiaris; parameters: dose 1 mg/kg, route intravenous; conditions: in vivo; method in brief: as §1
Rattus norvegicus [4] = experiment: Area under curve at an iv dose of 1 mg/kg in rat; format: ADME, organism-based; parameters: dose 1 mg/kg, route intravenous; conditions: in vivo; method in brief: as §1
[5] = Plasma half life in dog; format: ADME, organism-based, Canis lupus familiaris
[6] = Plasma half life in rat; format: ADME, organism-based
[7] = Bioavailability in dog(iv: 1 mg/kg); format: ADME, organism-based, Canis lupus familiaris; conditions: in vivo
[8] = Bioavailability in rat; format: ADME, organism-based; conditions: in vivo
[9] = target: T1, Alpha-1D adrenergic receptor (Homo sapiens, UniProt P25100); experiment: Binding affinity against Alpha-1D adrenergic receptor (recombinant human receptor) using [3H]-prazosin.
T1 sequence (P25100 whole entry): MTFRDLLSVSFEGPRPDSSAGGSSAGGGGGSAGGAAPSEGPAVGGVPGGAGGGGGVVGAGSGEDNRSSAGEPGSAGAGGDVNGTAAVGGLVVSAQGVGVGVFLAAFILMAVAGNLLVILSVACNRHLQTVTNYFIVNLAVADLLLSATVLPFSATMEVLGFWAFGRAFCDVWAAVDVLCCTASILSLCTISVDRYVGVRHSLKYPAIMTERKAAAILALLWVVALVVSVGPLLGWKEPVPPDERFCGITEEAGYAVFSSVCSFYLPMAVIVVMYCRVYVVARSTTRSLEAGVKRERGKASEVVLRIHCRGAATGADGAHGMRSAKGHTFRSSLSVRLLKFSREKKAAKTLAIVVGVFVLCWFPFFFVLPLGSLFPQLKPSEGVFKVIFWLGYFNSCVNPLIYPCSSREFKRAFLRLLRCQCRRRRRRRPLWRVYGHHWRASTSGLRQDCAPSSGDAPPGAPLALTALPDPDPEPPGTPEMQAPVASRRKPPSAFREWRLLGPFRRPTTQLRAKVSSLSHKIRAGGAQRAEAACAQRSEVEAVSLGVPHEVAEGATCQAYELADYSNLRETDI

[10] = target: T2, Alpha-1B adrenergic receptor (Homo sapiens, UniProt P35368); experiment: Binding affinity against Alpha-1B adrenergic receptor (recombinant human receptor) using [3H]prazosin.
T2 sequence (P35368 whole entry): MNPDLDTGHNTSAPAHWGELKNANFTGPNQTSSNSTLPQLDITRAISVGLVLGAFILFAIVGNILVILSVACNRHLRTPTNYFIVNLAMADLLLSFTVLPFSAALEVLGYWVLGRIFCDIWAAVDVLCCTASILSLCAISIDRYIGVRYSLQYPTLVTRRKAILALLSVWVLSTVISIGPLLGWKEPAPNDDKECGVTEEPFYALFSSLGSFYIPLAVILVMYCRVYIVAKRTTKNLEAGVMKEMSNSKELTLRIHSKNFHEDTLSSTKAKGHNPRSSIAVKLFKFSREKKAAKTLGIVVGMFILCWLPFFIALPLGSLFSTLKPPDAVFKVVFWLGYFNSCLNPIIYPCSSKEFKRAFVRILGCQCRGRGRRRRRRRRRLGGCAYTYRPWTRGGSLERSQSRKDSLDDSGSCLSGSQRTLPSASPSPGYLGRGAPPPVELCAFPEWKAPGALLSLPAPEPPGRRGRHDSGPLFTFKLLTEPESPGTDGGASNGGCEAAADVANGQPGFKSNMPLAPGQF

Rattus norvegicus [11] = species: Rattus norvegicus; experiment: Antagonistic activity inhibiting phenylephrine induced contractions in isolated rat prostate.; format: functional, Prostate gland
[12] = target: T3, Alpha-1A adrenergic receptor (Homo sapiens, UniProt P35348); experiment: Binding affinity against Alpha-1A adrenergic receptor (recombinant human receptor) using [3H]prazosin.
T3 sequence (P35348 whole entry): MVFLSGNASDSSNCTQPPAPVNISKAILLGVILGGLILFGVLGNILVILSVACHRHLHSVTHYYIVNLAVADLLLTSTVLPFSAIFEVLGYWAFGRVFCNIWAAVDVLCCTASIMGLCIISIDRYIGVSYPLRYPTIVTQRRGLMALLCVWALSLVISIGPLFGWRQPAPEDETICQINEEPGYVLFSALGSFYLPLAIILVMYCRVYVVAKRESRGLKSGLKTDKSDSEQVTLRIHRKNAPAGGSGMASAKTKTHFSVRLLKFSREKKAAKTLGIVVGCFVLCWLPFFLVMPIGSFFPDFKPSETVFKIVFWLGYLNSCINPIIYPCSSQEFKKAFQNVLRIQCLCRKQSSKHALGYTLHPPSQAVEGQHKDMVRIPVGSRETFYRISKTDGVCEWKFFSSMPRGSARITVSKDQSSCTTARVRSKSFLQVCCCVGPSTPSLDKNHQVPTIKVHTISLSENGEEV

[13] = Selectivity against alpha-1a receptor over alpha-2a,b,c adrenoceptors
Method in brief: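 Binding affinities (Ki, nM) measured at recombinant human α1a and α2a, α2b and α2c adrenoceptors; fold selectivity expressed as the ratio of α2 subtype Ki to α1a Ki.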

[14] = target: T1, Alpha-1D adrenergic receptor; experiment: Binding affinity against isolated human aorta using [3H]- prazosin.; format: tissue-based
[15] = target: T3, Alpha-1A adrenergic receptor; experiment: Binding affinity against isolated human prostate using [3H]- prazosin.; format: tissue-based, Prostate gland
[16] = target: T4, Alpha-1A adrenergic receptor (Rattus norvegicus, UniProt P43140); experiment: Binding affinity against isolated rat prostate using [3H]- prazosin.; format: tissue-based, Prostate gland
T4 sequence (P43140 whole entry): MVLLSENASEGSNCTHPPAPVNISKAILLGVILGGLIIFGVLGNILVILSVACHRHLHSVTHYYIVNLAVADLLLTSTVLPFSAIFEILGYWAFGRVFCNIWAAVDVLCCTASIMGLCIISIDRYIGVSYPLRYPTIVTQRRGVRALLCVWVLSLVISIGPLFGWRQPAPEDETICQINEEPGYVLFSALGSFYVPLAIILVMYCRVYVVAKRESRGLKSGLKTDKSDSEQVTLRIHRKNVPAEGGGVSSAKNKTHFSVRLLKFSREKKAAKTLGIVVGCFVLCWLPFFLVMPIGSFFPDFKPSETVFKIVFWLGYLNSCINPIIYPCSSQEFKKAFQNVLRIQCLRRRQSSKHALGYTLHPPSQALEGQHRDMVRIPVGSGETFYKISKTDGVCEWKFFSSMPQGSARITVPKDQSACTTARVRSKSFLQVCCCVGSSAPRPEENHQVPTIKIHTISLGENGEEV

[17] = Selectivity for alpha-1a receptor against rat L-type calcium channel by [3H]nitrendipine binding
[18] = Bioavailability in dog; format: ADME, organism-based, Canis lupus familiaris; conditions: in vivo

SMILES	Ki [9]	Ki [10]	Ki [12] [nM]	Fold selective [13]	further results
COC(=O)C1=C(C)N=C(C)N(CCCCCN2CCC(c3ccc(C)cc3)(c3ccccc3C)CC2)C1c1ccc(F)c(F)c1 (centres undefined)	440 nM	250 nM	0.1	–	AUC (Canis familiaris [1]): 8 uM min l-1; AUC (Rattus norvegicus [2]): 21 uM min l-1; AUC (Canis familiaris [3]): 11 uM min l-1; AUC (Rattus norvegicus [4]): 35 uM min l-1; half-life [5]: 0.5 h; half-life [6]: 4.7 h; bioavailability [7]: 8%; bioavailability [8]: 17%; Kb (Rattus norvegicus [11]): 27 nM
COC(=O)C1(c2ccccc2)CCN(CCCCCN2C(C)=NC(C)=C(C(N)=O)C2c2ccc(F)cc2F)CC1 (centres undefined)	690 nM	410 nM	4.2	< 10	–
COC(=O)C1=C(C)N=C(C)N(CCCCCN2CCN(c3ccccc3OC)CC2)C1c1ccc(F)c(F)c1 (centres undefined)	65 nM	67 nM	0.4	< 100	–
COC(=O)C1=C(C)N=C(C)N(CCCCCN2CCC(c3ccccc3)(c3ccccc3)CC2)C1c1ccc(F)c(F)c1 (centres undefined)	180 nM	100 nM	0.4	–	Ki [14]: 110 nM; Ki [15]: 0.33 nM; Ki [16]: 0.97 nM; Kb (Rattus norvegicus [11]): 60 nM
COC(=O)C1=C(C)N=C(C)N(Cc2cccc(CN3CCC(C(=O)OC)(c4ccccc4)CC3)c2)C1c1ccc(F)c(F)c1 (centres undefined)	570 nM	320 nM	6.8	> 130	–
COC(=O)C1=C(C)N=C(C)N(CCCCCN2CCC(C(=O)OC)(c3ccccc3)CC2)C1c1ccc(F)cc1F (centres undefined)	700 nM	160 nM	0.5	> 1000	–
COCC1=NC(C)=C(C(=O)OC)C(c2ccc(F)c(F)c2)N1CCCCCN1CCC(C#N)(c2ccccc2)CC1 (centres undefined)	480 nM	310 nM	0.4	> 700	–
COC(=O)C1=C(C)N=C(C)N(CCCCCN2CCC(c3ccccc3)CC2)C1c1ccc(F)c(F)c1 (centres undefined)	220 nM	93 nM	0.4	> 300	–
COC(=O)C1=C(C)N=C(C)N(CCCCCN2CCN(c3ccccc3C(=O)OC)CC2)C1c1ccc(F)c(F)c1 (centres undefined)	79 nM	34 nM	0.5	> 100	–
COCC1=C(C(=O)OC)C(c2ccc(F)c(F)c2)N(CCCCCN2CCC(C#N)(c3ccccc3)CC2)C(C)=N1 (centres undefined)	680 nM	400 nM	0.4	> 4000	–
COC(=O)C1=C(C)N=C(C)N(CCC[C@H](C)CN2CCC(C#N)(c3ccccc3)CC2)C1c1ccc(F)c(F)c1 (some centres undefined)	1100 nM	480 nM	1.2	> 120	–
COC(=O)C1=C(C)N=C(C)N(CCCCCN2CCC(c3ccccc3OC)CC2)C1c1ccc(F)c(F)c1 (centres undefined)	120 nM	140 nM	0.3	> 100	–
COC(=O)C1=C(C)N=C(C)N(CCCCCN2CCC(C(=O)OC)(c3ccccc3)CC2)C1c1ccc(F)c(F)c1 (centres undefined)	550 nM and 180 nM	700 nM and 190 nM	–	–	–
COC(=O)C1=C(C)N=C(C)N(CCCCCN2CCC(C#N)(c3ccccc3)CC2)C1c1ccc(F)c(F)c1 (centres undefined)	1100 nM	490 nM	1	> 300	–
COC(=O)C1=C(C)N=C(C)N(CCCCCN2CCC(c3ccccc3C(F)(F)F)CC2)C1c1ccc(F)c(F)c1 (centres undefined)	1100 nM	500 nM	1.1	–	Selectivity [17]: < 100
COC(=O)C1=C(C)N=C(C)N(CCC[C@H](C)CN2CCC(C(=O)OC)(c3ccccc3)CC2)C1c1ccc(F)c(F)c1 (single isomer, unassigned; (+))	910 nM	430 nM	1.6	< 50	–
COC(=O)C1=C(C)N=C(C)N(CCC[C@@H](C)CN2CCC(C#N)(c3ccccc3)CC2)C1c1ccc(F)c(F)c1 (some centres undefined)	1600 nM	1700 nM	22	< 10	–
CNC(=O)C1=C(C)N=C(C)N(CCCCCN2CCC(C(=O)OC)(c3ccccc3)CC2)C1c1ccc(F)cc1F (centres undefined)	1900 nM	870 nM	14	< 80	–
COC(=O)C1=C(C)NC(=O)N(CCCCCN2CCC(C(=O)OC)(c3ccccc3)CC2)C1c1ccc(F)c(F)c1 (centres undefined)	–	–	–	> 1000	–
COC(=O)C1=C(C)N=C(C)N(CCCCCN2CCN(c3ccccc3C(N)=O)CC2)C1c1ccc(F)c(F)c1 (centres undefined)	580 nM	240 nM	0.6	–	AUC (Rattus norvegicus [2]): 4 uM min l-1; AUC (Rattus norvegicus [4]): 5 uM min l-1; half-life [5]: 4 h; half-life [6]: 2.1 h; bioavailability [18]: < 10%; bioavailability [8]: 21%; Kb (Rattus norvegicus [11]): 7 nM
COC(=O)C1=C(C)N=C(C)N(CCC[C@@H](C)CN2CCN(c3ccccc3C(N)=O)CC2)C1c1ccc(F)c(F)c1 (single isomer, unassigned; (+))	1700 nM	1500 nM	20	< 10	–
COC(=O)C1=C(C)N=C(C)N(CCC[C@H](C)CN2CCN(c3ccccc3C(N)=O)CC2)C1c1ccc(F)c(F)c1 (some centres undefined)	1700 nM	810 nM	3.5	< 100	–
COC(=O)C1=C(C)N=C(C)N(CCCCN2CCC(C(=O)OC)(c3ccccc3)CC2)C1c1ccc(F)c(F)c1 (centres undefined)	610 nM	440 nM	3.6	< 80	–
